Data: PubChem BioAssay
Calls of active or inactive are those of the source.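 Rule for the calls, unless noted: active = inhibition above 20% together with a positive visual image hit; inconclusive = visual image hit but inhibition not above 20%; inactive = no visual image hit.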 Where a SMILES comes first, the peptide text is derived from it. The star is where a group is joined. Boc = CC(C)(C)OC(=O)*

Columns and labels:
[1] = inhibitors of TNFa-induced NFkB p65 translocation, primary screen, imaging, HUVEC, MLSMR starter and 10KST1 sets (AID 438); details: HUVEC TNFa-induced p65 nuclear translocation; cell count: measured here: nuclei count (cytotoxicity indicator), at 2.08 µM; inhibition: at 2 µM, stronger effect = higher value, 0% TNFa-plus-vehicle, 100% no-TNFa wells;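 note: compound added about 3h40 before a 20 min TNFalpha stimulation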;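 for inhibition: signal is the nuclear over cytoplasmic p65 intensity ratio per well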
[2] = inhibitors of mutant huntingtin aggregation, primary screen, imaging, exon1htt(103Q)mCFP cells, high-content imaging (AID 483;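 active = visual image review flags a hit and inhibition of aggregation exceeds 20%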;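 note: compound exposure lasted 3 days before fixation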;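 for nuclei count: percent of the per-plate median nuclei count of sample wells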); details: exon1htt(103Q)mCFP cell line, aggregate imaging, at 2 µM; inhibition of aggregation: stronger effect = higher value; nuclei count: measured here: cell count, toxicity
[3] = inhibitors of E-selectin induction by TNFa, primary screen, imaging, HUVEC, immunofluorescence, MLSMR starter and 10KST1 sets (AID 487;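 active = visually confirmed hit in the image check and inhibition above 20%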;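 for inhibition: signal is fraction of cell area covered by stained E-selectin grains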;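 for nuclei count: 100% = median nuclei count of all wells on the same plate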); details: HUVEC TNFalpha-induced E-selectin immunofluorescence imaging, at 2 µM; inhibition: stronger effect = higher value; nuclei count: measured here: cell number, toxicity
[4] = target: Voltage-gated potassium channel subunit beta-2 (Rattus norvegicus) (UniProt P62483); experiment: KvBeta enzyme negative modulators, primary screen, biochemical, NADPH fluorescence (AID 622;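 active = fluorescence slope higher than the sample average by over 3 SD, cut at about -0.22 in these data, passing the limit was not always enough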;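 note: slope of raw intensity against log time taken from 70 to 1610 s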); details: recombinant KvBeta, 4-cyanobenzaldehyde reduction, at 10 µM, stronger effect = higher value
[5] = target: Voltage-gated potassium channel subunit beta-2 (Rattus norvegicus) (UniProt P62483); experiment: KvBeta positive modulators, primary screen, biochemical, NADPH fluorescence (AID 623;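 active = NADPH fluorescence slope more negative than the mean of all samples by about 3 SD, 99.7% confidence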;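 note: fluorescence intensity change per second fitted from 20 to 320 s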); details: Recombinant KvBeta, NADPH fluorescence decrease slope, 10 min; at 10 µM; stronger effect = lower value
[6] = target: Muscarinic acetylcholine receptor M4 (Homo sapiens) (UniProt P08173); experiment: compounds altering M4/GIRK thallium flux, either direction, primary screen, M4 allosteric agonist project, cell-based, HEK293 M4/GIRK, BTC-AM (AID 625;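 active = fluorescence slope after compound addition differing from the mean of all tested samples at 99.7% confidence, mostly higher but some lower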;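 note: thallium influx through GIRK channels coupled to M4 in HEK293 cells with BTC-AM dye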); details: at 10 µM, actives lie on both sides
How it was run: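 Assay system: HEK293 cells with M4 receptor and GIRK channels / Controls: carbachol and DMSO controls / Schedule: 1 h dye loading, 2 min kinetic read / Technique: kinetic fluorescence with BTC-AM dye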

[7] = inhibitors of Sendai virus-induced IRF3 signaling, primary screen, TLR/RLR signaling modifier project, cell-based, Sendai virus stimulus, luciferase, 10K MLSCN set (AID 602276;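 active = inhibition at or above 50% at 10 µM; inactive = inhibition below 50%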;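 note: firefly luciferase from ISG56 promoter only with Renilla not read in this screen; 0% = Sendai virus plus DMSO and 100% = medium plus DMSO without virus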); details: HEK293 RL24 IRF3 luciferase reporter, at 10 µM, stronger effect = higher value
[8] = inhibitors of poly I:C-induced TLR3 signaling, primary screen, cell-based, poly I:C stimulus, luciferase, 10K MLSCN set (AID 602277;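 active = inhibition of the reporter signal at or above 50%; inactive = inhibition below 50%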); details: HEK293-TLR3 RL24 IRF3 luciferase reporter, at 10 µM, stronger effect = higher value

Sequence of Muscarinic acetylcholine receptor M4 (Homo sapiens) (P08173 whole entry, looked up): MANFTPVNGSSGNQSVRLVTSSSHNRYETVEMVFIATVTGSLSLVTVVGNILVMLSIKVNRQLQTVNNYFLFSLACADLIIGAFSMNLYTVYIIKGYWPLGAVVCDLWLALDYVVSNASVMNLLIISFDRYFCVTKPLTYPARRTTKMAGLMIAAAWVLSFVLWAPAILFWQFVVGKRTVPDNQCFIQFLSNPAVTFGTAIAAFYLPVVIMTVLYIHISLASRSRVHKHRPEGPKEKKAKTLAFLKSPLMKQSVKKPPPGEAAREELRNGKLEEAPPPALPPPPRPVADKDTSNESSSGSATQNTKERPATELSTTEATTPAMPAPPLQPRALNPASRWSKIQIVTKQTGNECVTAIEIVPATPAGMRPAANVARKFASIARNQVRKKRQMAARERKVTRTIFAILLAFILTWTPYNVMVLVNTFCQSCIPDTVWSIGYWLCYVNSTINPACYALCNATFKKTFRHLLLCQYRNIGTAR
Sequence of Voltage-gated potassium channel subunit beta-2 (Rattus norvegicus) (P62483 whole entry, looked up): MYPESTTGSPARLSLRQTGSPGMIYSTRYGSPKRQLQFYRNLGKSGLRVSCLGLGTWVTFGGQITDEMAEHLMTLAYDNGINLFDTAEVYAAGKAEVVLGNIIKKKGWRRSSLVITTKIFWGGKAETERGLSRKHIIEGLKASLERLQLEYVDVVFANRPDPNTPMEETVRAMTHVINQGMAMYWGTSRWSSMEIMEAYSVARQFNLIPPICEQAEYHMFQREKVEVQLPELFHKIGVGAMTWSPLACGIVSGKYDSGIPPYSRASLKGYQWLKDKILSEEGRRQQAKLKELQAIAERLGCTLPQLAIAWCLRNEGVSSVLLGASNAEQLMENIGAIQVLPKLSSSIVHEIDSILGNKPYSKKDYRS

SMILES | cell count [1] | inhibition [1] | inhibition of aggregation [2] | nuclei count [2] | inhibition [3] | nuclei count [3] | fluorescence slope [4] | NADPH fluorescence slope [5] | fluorescence slope [6] | inhibition [7] | inhibition [8]
CCOC(=O)c1[nH]c(C)c(C(=O)Nc2ccccc2F)c1C | 637 | -9.7% (inactive) | -35.4% (inactive) | 48.5% | 11.3% (inactive) | 94.5% | -0.435 (inactive) | 2.7e-05 (inactive) | 0.00822 (inactive) | 27.9% (inactive) | -0.299% (inactive)
CCOC(=O)N1CCC(NC(=O)c2ccc3nc(N4CCOCC4)sc3c2)CC1 | 585 | 2.2% (inactive) | 0% (inactive) | 112% | 36% (inactive) | 90.8% | -0.591 (inactive) | 1.8e-05 (inactive) | 0.00698 (inactive) | 12.9% (inactive) | 12.3% (inactive)
CC(C)CC(NC(=O)OC(C)(C)C)C(=O)NC(C(=O)NC(C)C(N)=O)C(C)C (stereo not drawn) (Boc-Leu-Val-Ala-NH2; configuration not given here) | 342 | 4.6% (inactive) | 4.4% (inactive) | 116% | -20.6% (inactive) | 117% | -0.573 (inactive) | -1.3e-05 (inactive) | 0.00562 (inactive) | -9.68% (inactive) | 17.1% (inactive)
CCOC(=O)CNC(=O)c1c(C)nn(-c2ccccc2)c1Cl | 389 | 1.9% (inactive) | 0.1% (inactive) | 56.2% | -152% (inactive) | 127% | -0.571 (inactive) | -5.1e-06 (inactive) | 0.00495 (inactive) | -45.3% (inactive) | 99.2% (active)
CC1(C)Cc2c(sc3ncnc(N)c23)CO1 | 545 | -14.9% (inactive) | 5.4% (inactive) | 114% | -122% (inactive) | 108% | -0.384 (inactive) | -2.5e-05 (inactive) | 0.00833 (inactive) | 15.3% (inactive) | 16.7% (inactive)
N#Cc1c(SCC(=O)N2CCOCC2)nsc1SCC(=O)N1CCOCC1 | 398 | -8.5% (inactive) | -6.4% (inactive) | 99.1% | -45% (inactive) | 117% | -0.565 (inactive) | -2.7e-05 (inactive) | 0.0058 (inactive) | 3.35% (inactive) | 4.99% (inactive)
Cc1nnc(SCCn2c(N3CC(C)CC(C)C3)nc3c2c(=O)n(C)c(=O)n3C)s1 (stereo not drawn) | 207 | 3.4% (inactive) | 10.1% (inactive) | 84.9% | 60.7% (active) | 81.2% | -0.598 (inactive) | -2.7e-05 (inactive) | 0.00478 (inactive) | 15.7% (inactive) | 21.2% (inactive)
Cc1ccc(-c2c3c(=O)n(C)c(=O)n(C)c3cn2CCCN2CCOCC2)cc1 | 761 | 4.5% (inactive) | 1.2% (inactive) | 92.9% | -32% (inactive) | 116% | -0.414 (inactive) | 2.2e-05 (inactive) | 0.00744 (inactive) | 10.9% (inactive) | 18.9% (inactive)
CCOC(=O)C1=C(c2ccccc2)Nc2nc(C)nn2C1c1cccc(OC)c1OC (stereo not drawn) | 613 | 1.7% (inactive) | -13.2% (inactive) | 111% | -152% (inactive) | 149% | -0.508 (inactive) | -0.000215 (inactive) | 0.00365 (inactive) | 5.33% (inactive) | 15.1% (inactive)
O=C1c2ccccc2C(=O)N1OCc1ccccc1 | 457 | -6% (inactive) | 13.7% (inactive) | 80.1% | -71.8% (inactive) | 126% | -0.608 (inactive) | -3.7e-05 (inactive) | 0.00373 (inactive) | 16.6% (inactive) | 21.5% (inactive)
COC(=O)c1cc(NC(=O)C2CC=CCC2C(=O)O)cc(C(=O)OC)c1 (stereo not drawn) | 800 | -6.9% (inactive) | -7.4% (inactive) | 108% | 5.2% (inactive) | 97.7% | -0.536 (inactive) | -4.3e-05 (inactive) | 0.00439 (inactive) | 9.55% (inactive) | 7.94% (inactive)
CCCOc1ccc(C2c3c(oc4ccccc4c3=O)C(=O)N2CCCN2CCOCC2)cc1 (stereo not drawn) | 559 | 16.8% (inactive) | 26.2% (inactive) | 100% | -18.5% (inactive) | 101% | -0.413 (inactive) | -1.1e-05 (inactive) | 0.00521 (inactive) | 11.7% (inactive) | 21.3% (inactive)
COC(=O)c1ccc(CSc2ncnc3c2nnn3-c2ccc(OC)cc2)o1 | 444 | 3.3% (inactive) | -13.1% (inactive) | 95% | -43.8% (inactive) | 113% | -0.577 (inactive) | -2.7e-05 (inactive) | 0.00411 (inactive) | 1.55% (inactive) | -32.3% (inactive)
COC(=O)c1c(NC(=O)C2CC=CCC2C(=O)O)sc(C(N)=O)c1C (stereo not drawn) | 654 | -2.4% (inactive) | 7.8% (inactive) | 96.4% | -10.1% (inactive) | 113% | -0.495 (inactive) | -4.4e-05 (inactive) | 0.00475 (inactive) | 0.24% (inactive) | 11% (inactive)
CCOC(=O)C1=C(CN2CCOCC2)NC(=O)NC1c1cc(C)ccc1C (stereo not drawn) | 492 | -3% (inactive) | -1.1% (inactive) | 117% | -30.8% (inactive) | 108% | -0.205 (inactive) | -1.6e-05 (inactive) | 0.00619 (inactive) | 15.4% (inactive) | 7.78% (inactive)
COc1ccc(OC)c(NC(=O)CSc2nc3ccccc3c(=O)n2CCNC(C)=O)c1 | 497 | -4.3% (inactive) | 10.1% (inactive) | 111% | -17.6% (inactive) | 115% | -0.455 (inactive) | 4e-05 (inactive) | 0.00813 (inactive) | 14.7% (inactive) | 18.6% (inactive)
CCCn1cc(SCC(=O)NCc2ccco2)c2ccccc21 | 679 | -25.2% (inactive) | -35.4% (inactive) | 124% | 20% (inactive) | 100% | -0.521 (inactive) | 9.7e-06 (inactive) | 0.00408 (inactive) | 13% (inactive) | 5.85% (inactive)
CN1C(=O)NC(NC(=O)C2CCCCC2)(C(F)(F)F)C1=O (stereo not drawn) | 650 | 1.4% (inactive) | 0.6% (inactive) | 97.1% | 3.3% (inactive) | 99.5% | -0.579 (inactive) | -2.4e-05 (inactive) | 0.0049 (inactive) | 17% (inactive) | 17.5% (inactive)
Fc1ccccc1-c1nc(-c2ccccc2)no1 | 632 | 13.8% (inactive) | 3.3% (inactive) | 103% | -5.4% (inactive) | 97.2% | -0.554 (inactive) | -7.9e-05 (inactive) | 0.00608 (inactive) | -27.9% (inactive) | -60% (inactive)
CC(Oc1ccccc1)C(=O)N1CCCc2ccccc21 (stereo not drawn) | 474 | 9.1% (inactive) | -2.8% (inactive) | 118% | -43.6% (inactive) | 112% | -0.239 (inactive) | 1.4e-05 (inactive) | 0.00527 (inactive) | 2.1% (inactive) | 29.5% (inactive)
O=C(c1ccco1)N1CCN(c2c(-c3ccccc3)c3cc(Cl)ccc3[nH]c2=O)CC1 | 603 | 2.1% (inactive) | -2.2% (inactive) | 119% | -72.2% (inactive) | 118% | -0.456 (inactive) | 2.5e-05 (inactive) | 0.00537 (inactive) | 24.2% (inactive) | 25.7% (inactive)
FC(F)(F)C(F)(F)C(F)(F)c1nnc2ccc(N3CCOCC3)nn12 | 420 | 7.9% (inactive) | -8.6% (inactive) | 102% | -41.2% (inactive) | 111% | -0.51 (inactive) | 7.7e-05 (inactive) | 0.0046 (inactive) | -12% (inactive) | -3.61% (inactive)
CCOC(=O)CSC1=Nc2ccccc2C2=NC(CC(=O)NCc3cccs3)C(=O)N12 (stereo not drawn) | 224 | 7.2% (inactive) | 13.9% (inactive) | 81.6% | 26% (inactive) | 78.1% | -0.572 (inactive) | -5.5e-05 (inactive) | 0.00528 (inactive) | 0.227% (inactive) | 9.15% (inactive)
O=C(CSC1=NC(=O)C(Cc2ccccc2)C(=O)N1)NC1CCCCC1 (stereo not drawn) | 605 | -9.8% (inactive) | -13.9% (inactive) | 104% | -11.4% (inactive) | 108% | -0.558 (inactive) | -6.8e-05 (inactive) | 0.0034 (inactive) | -10.2% (inactive) | -11.1% (inactive)
NC(=O)c1c(NC(=O)CSc2nnc(-c3ccco3)n2-c2ccccc2)sc2c1CCC2 | 577 | -15.4% (inactive) | -3.6% (inactive) | 115% | 50.4% (inactive) | 132% | -0.525 (inactive) | 0.00013 (inactive) | 0.00489 (inactive) | 30.1% (inactive) | 32.9% (inactive)
CC(=O)Nc1ccc(Cl)c(C(N)=O)c1 | 445 | -0.6% (inactive) | -12.1% (inactive) | 94.4% | -97.8% (inactive) | 113% | -0.581 (inactive) | -7.9e-05 (inactive) | 0.00404 (inactive) | 19.4% (inactive) | 23.4% (inactive)
COc1ccccc1N1CCN(C(=O)CSc2nc(-c3ccccc3)cc(=O)[nH]2)CC1 | 284 | -10.5% (inactive) | -9.2% (inactive) | 114% | -30.1% (inactive) | 124% | -0.509 (inactive) | 9.3e-06 (inactive) | 0.00621 (inactive) | -1.48% (inactive) | 6.29% (inactive)
CCOC(=O)c1c(C)oc2ccc(O)c(CN(C)C)c12 | 663 | 1.9% (inactive) | 16.5% (inactive) | 105% | -211% (inactive) | 108% | -0.551 (inactive) | -6.7e-06 (inactive) | 0.00733 (inactive) | 8.53% (inactive) | 20% (inactive)
